The source made the active and inactive calls.
Tests used:
[1] = biological target: T1, Histamine H3 receptor (Homo sapiens, UniProt Q9Y5N1); assay: Displacement of [3H]NAMH from human histamine H3 receptor expressed in CHO cells; format: cell-based
Summary of the method: (§1)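 Radioligand displacement of [³H]NAMH from membranes isolated from CHO cells transfected with cloned human H₃ or rat H₃ receptors.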

[2] = biological target: Histamine H3 receptor (Rattus norvegicus, UniProt Q9QYN8); assay: Displacement of [3H]NAMH from rat histamine H3 receptor expressed in CHO cells; format: cell-based; summary of the method: as §1
Histamine H3 receptor (Rattus norvegicus, UniProt Q9QYN8), sequence (Q9QYN8 whole entry): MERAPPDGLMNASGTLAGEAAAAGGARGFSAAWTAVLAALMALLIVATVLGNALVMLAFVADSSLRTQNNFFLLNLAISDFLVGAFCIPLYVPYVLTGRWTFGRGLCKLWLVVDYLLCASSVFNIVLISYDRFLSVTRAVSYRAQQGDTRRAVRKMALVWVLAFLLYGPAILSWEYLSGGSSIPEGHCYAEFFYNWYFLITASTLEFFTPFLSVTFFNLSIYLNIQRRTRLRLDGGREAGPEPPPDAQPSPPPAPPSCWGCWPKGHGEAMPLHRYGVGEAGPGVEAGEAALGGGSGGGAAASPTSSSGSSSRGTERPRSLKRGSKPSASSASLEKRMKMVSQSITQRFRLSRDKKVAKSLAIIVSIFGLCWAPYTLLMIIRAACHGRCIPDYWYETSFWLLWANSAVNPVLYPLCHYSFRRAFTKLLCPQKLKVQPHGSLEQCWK

[3] = biological target: Voltage-gated inwardly rectifying potassium channel KCNH2 (Homo sapiens, UniProt Q12809); assay: Inhibition of human Erg by patch clamp assay
Voltage-gated inwardly rectifying potassium channel KCNH2, sequence (Q12809 whole entry): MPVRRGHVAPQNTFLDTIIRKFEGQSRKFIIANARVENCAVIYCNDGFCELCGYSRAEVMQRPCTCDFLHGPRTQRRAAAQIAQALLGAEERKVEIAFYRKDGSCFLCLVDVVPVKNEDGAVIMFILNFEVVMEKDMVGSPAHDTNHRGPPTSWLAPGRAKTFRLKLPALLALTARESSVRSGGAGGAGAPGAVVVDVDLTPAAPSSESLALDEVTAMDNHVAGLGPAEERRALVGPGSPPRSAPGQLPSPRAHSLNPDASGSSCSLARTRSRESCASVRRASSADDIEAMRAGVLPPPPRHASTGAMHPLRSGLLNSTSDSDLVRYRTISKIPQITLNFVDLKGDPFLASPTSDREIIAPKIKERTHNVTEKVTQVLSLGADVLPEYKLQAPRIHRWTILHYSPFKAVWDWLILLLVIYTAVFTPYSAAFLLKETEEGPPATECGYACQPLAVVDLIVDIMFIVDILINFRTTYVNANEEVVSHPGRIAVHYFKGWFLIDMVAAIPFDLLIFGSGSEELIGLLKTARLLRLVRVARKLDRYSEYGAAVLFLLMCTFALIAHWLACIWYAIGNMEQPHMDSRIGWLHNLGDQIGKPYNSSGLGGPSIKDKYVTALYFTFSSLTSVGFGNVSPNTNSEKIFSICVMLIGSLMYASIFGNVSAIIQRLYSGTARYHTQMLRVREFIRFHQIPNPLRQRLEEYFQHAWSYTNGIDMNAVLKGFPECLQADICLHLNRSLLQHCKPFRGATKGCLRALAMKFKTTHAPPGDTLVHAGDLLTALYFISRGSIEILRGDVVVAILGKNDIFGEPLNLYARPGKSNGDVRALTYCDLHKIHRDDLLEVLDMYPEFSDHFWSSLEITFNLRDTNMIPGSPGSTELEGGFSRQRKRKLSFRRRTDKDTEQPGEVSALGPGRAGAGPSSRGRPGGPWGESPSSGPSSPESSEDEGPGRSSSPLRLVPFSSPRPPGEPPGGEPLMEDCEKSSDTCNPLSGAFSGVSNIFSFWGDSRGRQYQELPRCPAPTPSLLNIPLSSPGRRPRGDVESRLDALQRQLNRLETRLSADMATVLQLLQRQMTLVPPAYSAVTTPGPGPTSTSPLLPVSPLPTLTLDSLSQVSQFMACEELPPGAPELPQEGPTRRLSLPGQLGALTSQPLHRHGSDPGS

[4] = Oral bioavailability in rat at 5 mg/kg; format: ADME, organism-based; conditions: in vivo
Summary of the method: (§2)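 Rat PK: iv dose with vehicle 3% DMSO, 30% solutol, 67% phosphate buffered saline. Oral 5 mg/kg dose with vehicle 50% Tween 80, 40% propylene carbonate, 10% propylene glycol.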

[5] = tested on: Rattus norvegicus; assay: Effect on sleep-awake cycle in EEG/EMG rat model assessed as wake promotion time at 1 mg/kg, ip after 4 hrs (reference value: 80 +/- 5 mins); format: functional; conditions: route intraperitoneal
Summary of the method: (§3)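 Rats surgically implanted for chronic EEG and EMG recording. Wake, slow-wave sleep and REM sleep scored by standard criteria. Doses spanned […]–30 mg/kg ip, given during the normal quiet (lights-on) period, with a vehicle group as control. Cumulative wake time taken as AUC over time after dosing. Statistics by ANOVA.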

[6] = Half life in rat at 1 mg/kg, iv; format: ADME, organism-based; set-up: dose 1 mg/kg, route intravenous; conditions: in vivo; summary of the method: as §2
[7] = tested on: Rattus norvegicus; assay: Effect on sleep-awake cycle in EEG/EMG rat model assessed as wake promotion at 0.1 to 1 mg/kg, ip after 4 hrs relative to control; format: functional; conditions: dose mg/kg 0.1-1; route intraperitoneal; summary of the method: as §3
[8] = Plasma protein binding in rat; format: ADME, cell-free; conditions: read-out: PPB
[9] = species: Homo sapiens; assay: Selectivity for human histamine H3 receptor over human histamine H2 receptor
Summary of the method: (§4)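 The hH3 side comes from displacement of [³H]NAMH binding in membranes from CHO cells transfected with cloned human H3 receptor. Human H1, H2 and H4 receptors were tested in an outsourced receptor selectivity profiling screen (LeadProfiler/Spectrum). The value is the fold-selectivity of hH3 over each subtype.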

[10] = Volume of distribution in rat at 1 mg/kg, iv; format: ADME, organism-based; set-up: dose 1 mg/kg, route intravenous; conditions: in vivo; summary of the method: as §2
[11] = Half life in monkey liver microsomes; format: ADME, Macaca mulatta, Microsome; conditions: rhesus monkey
[12] = tested on: Rattus norvegicus; assay: Effect on sleep-awake cycle in EEG/EMG rat model assessed as awake time at 10 mg/kg, ip after 4 hrs relative to control; format: functional; conditions: route intraperitoneal; summary of the method: as §3
[13] = Cmax in rat at 5 mg/kg, po; format: ADME, organism-based; set-up: dose 5 mg/kg, route oral; conditions: in vivo
[14] = Ratio drug uptake in brain to plasma of rat at 10 mg/kg, ip measured after 6 hrs; format: ADME, organism-based; set-up: dose 10 mg/kg, route intraperitoneal; conditions: read-out: BPR
[15] = Plasma protein binding in dog; format: ADME, cell-free, Canis lupus familiaris; conditions: read-out: PPB
[16] = biological target: Cytochrome P450 3A4 (Homo sapiens, UniProt P08684); assay: Inhibition of CYP3A4; format: ADME
Cytochrome P450 3A4, sequence (P08684 whole entry): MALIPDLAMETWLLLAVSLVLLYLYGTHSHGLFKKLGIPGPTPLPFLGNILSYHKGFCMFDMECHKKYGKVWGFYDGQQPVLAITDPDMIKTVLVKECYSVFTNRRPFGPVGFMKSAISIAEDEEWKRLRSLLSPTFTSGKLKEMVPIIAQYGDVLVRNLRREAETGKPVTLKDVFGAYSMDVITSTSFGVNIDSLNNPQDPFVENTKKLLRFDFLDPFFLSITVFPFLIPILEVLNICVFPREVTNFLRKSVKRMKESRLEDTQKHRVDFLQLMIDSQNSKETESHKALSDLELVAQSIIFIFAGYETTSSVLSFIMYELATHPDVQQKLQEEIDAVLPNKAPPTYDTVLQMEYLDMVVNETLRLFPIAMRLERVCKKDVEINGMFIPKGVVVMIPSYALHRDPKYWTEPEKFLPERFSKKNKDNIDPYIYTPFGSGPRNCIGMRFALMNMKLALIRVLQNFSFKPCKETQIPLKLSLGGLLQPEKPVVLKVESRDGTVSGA

[17] = Apparent permeability across human Caco2 cells; format: ADME, cell-based; conditions: Caco-2
[18] = Half life in rat liver microsomes; format: ADME, Microsome
[19] = Plasma protein binding in human; format: ADME, cell-free; conditions: read-out: PPB
[20] = Clearance in rat at 1 mg/kg, iv; format: ADME, organism-based; set-up: dose 1 mg/kg, route intravenous; conditions: in vivo; summary of the method: as §2
[21] = tested on: Rattus norvegicus; assay: Effect on sleep-awake cycle in EEG/EMG rat model assessed as maximal cumulative wake surplus time at 30 mg/kg, ip after 7 hrs relative to control; format: functional; conditions: route intraperitoneal; summary of the method: as §3
[22] = tested on: Rattus norvegicus; assay: Effect on sleep-awake cycle in EEG/EMG rat model assessed as wake surplus at 30 mg/kg, ip up to 22 hrs; format: functional, organism-based; set-up: dose 30 mg/kg; summary of the method: as §3
[23] = biological target: Cytochrome P450 2D6 (Homo sapiens, UniProt P10635); assay: Inhibition of CYP2D6; format: ADME
Cytochrome P450 2D6, sequence (P10635 whole entry): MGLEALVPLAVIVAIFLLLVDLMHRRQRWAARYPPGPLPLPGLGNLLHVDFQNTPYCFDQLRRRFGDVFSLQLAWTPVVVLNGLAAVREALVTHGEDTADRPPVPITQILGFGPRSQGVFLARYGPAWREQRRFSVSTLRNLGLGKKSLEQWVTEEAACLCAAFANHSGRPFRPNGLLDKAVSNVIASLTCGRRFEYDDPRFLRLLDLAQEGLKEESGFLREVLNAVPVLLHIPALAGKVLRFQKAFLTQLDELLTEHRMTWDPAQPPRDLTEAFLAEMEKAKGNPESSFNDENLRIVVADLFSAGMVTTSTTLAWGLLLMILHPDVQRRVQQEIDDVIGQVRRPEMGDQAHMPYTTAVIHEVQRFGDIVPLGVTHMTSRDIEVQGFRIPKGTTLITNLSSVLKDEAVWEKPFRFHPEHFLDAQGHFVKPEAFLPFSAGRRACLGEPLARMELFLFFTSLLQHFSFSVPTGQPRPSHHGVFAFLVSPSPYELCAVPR

[24] = biological target: T2, Cytochrome P450 1A2 (Homo sapiens, UniProt P05177); assay: Inhibition of CYP1A2; format: ADME
T2 sequence (P05177 whole entry): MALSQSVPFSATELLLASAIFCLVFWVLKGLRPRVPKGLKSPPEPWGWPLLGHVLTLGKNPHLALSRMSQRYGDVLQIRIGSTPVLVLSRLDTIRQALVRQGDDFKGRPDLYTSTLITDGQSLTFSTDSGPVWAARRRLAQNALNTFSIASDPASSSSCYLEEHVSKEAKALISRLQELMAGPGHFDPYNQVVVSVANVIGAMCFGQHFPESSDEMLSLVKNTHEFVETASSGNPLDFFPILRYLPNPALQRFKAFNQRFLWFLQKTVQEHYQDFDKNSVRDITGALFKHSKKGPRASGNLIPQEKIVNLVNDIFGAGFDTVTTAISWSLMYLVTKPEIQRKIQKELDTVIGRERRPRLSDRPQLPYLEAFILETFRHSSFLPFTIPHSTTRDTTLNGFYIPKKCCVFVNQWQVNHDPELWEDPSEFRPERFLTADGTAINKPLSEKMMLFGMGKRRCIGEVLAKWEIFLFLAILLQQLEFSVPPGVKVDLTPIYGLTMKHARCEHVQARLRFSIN

[25] = tested on: Rattus norvegicus; assay: Effect on sleep-awake cycle in ip dosed EEG/EMG rat model assessed as wake promotion after 4 hrs; format: functional, organism-based; summary of the method: as §3
[26] = Drug uptake in rat brain at 5 mg/kg, po measured after 6 hrs; format: ADME, organism-based; set-up: dose 5 mg/kg, route oral; conditions: read-out: Drug uptake
Summary of the method: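 Rats given 5 mg/kg po in 50% Tween 80, 40% propylene carbonate, 10% propylene glycol. Brain concentration determined 6 h after dosing.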

[27] = tested on: Rattus norvegicus; assay: Effect on sleep-awake cycle in EEG/EMG rat model assessed as wake promotion time at 0.1 mg/kg, ip after 4 hrs (reference value: 80 +/- 5 mins); format: functional; conditions: route intraperitoneal; summary of the method: as §3
[28] = biological target: Cytochrome P450 2C9 (Homo sapiens, UniProt P11712); assay: Inhibition of CYP2C9; format: ADME
Cytochrome P450 2C9, sequence (P11712 whole entry): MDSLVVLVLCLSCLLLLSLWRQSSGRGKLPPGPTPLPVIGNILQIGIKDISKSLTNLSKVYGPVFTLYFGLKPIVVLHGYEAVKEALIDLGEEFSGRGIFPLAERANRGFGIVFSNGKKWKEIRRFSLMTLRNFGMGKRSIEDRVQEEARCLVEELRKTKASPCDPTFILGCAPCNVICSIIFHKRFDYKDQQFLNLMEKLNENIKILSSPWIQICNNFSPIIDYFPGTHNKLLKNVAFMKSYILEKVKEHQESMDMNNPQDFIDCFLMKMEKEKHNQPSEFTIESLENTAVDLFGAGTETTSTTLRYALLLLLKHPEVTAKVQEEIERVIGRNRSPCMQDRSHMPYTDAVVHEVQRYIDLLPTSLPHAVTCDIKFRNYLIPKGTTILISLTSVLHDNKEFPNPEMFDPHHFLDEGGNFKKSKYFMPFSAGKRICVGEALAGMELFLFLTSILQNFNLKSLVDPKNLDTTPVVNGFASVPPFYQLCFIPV

[29] = tested on: Rattus norvegicus; assay: Effect on sleep-awake cycle in EEG/EMG rat model assessed as wake promotion time at 10 mg/kg, ip after 4 hrs relative to control; format: functional; conditions: route intraperitoneal; summary of the method: as §3
[30] = tested on: Rattus norvegicus; assay: Inhibition of RAMH-induced dipsogenia in ip dosed rat; format: functional
[31] = species: Homo sapiens; assay: Selectivity for human histamine H3 receptor over human histamine H1 receptor; summary of the method: as §4
[32] = tested on: Rattus norvegicus; assay: Effect on sleep-awake cycle in EEG/EMG rat model assessed as awake time at 30 mg/kg, ip after 4 hrs relative to control; format: functional; conditions: route intraperitoneal; summary of the method: as §3
[33] = species: Homo sapiens; assay: Selectivity for human histamine H3 receptor over human histamine H4 receptor; summary of the method: as §4
[34] = tested on: Rattus norvegicus; assay: Effect on sleep-awake cycle in EEG/EMG rat model assessed as wake promotion time at 0.3 mg/kg, ip after 4 hrs (reference value: 80 +/- 5 mins); format: functional; conditions: route intraperitoneal; summary of the method: as §3
[35] = biological target: Sodium-dependent dopamine transporter (Homo sapiens) (UniProt Q01959); assay: Inhibition of DAT at 10 uM
Sodium-dependent dopamine transporter (Homo sapiens), sequence (Q01959 whole entry): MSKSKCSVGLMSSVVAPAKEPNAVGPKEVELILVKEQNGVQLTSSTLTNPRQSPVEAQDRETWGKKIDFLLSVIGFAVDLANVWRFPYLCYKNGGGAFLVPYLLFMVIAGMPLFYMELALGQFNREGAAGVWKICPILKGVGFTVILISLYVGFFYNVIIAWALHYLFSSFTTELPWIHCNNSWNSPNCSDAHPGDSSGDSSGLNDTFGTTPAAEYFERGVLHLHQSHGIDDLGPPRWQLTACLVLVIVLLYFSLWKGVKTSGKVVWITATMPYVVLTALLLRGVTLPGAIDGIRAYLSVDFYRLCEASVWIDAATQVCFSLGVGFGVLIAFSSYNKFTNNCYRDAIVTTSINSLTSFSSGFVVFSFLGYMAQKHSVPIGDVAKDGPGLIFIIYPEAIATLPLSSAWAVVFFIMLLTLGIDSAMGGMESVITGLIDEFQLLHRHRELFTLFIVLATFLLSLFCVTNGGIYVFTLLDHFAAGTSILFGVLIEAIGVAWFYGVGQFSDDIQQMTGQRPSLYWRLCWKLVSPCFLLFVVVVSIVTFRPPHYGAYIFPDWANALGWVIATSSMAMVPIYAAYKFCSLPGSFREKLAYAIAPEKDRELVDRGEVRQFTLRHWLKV

[36] = biological target: Cytochrome P450 2C19 (Homo sapiens, UniProt P33261); assay: Inhibition of CYP2C19; format: ADME
Cytochrome P450 2C19, sequence (P33261 whole entry): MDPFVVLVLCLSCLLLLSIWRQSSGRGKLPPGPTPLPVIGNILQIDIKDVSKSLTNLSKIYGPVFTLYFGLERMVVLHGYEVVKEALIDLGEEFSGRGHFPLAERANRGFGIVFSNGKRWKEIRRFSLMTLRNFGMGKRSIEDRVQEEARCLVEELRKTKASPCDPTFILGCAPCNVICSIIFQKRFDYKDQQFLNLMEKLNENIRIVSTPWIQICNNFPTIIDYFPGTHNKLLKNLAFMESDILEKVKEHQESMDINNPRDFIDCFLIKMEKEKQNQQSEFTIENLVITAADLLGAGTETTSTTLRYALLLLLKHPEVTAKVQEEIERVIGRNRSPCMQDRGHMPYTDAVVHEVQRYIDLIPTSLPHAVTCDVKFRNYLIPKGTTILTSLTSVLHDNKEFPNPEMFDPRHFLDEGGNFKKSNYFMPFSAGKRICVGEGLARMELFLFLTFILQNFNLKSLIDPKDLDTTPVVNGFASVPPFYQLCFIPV

[37] = Half life in human liver microsomes; format: ADME, Microsome
[38] = biological target: T1, Histamine H3 receptor; assay: Inverse agonist activity at human histamine H3 receptor assessed as inhibition of R-alpha-methylhistamine-induced [35S]GTPgammaS binding; format: functional
[39] = tested on: Rattus norvegicus; assay: Effect on sleep-awake cycle in EEG/EMG rat model assessed as wake promotion at 10 mg/kg, ip after 2 hrs; format: functional; conditions: route intraperitoneal; summary of the method: as §3
[40] = tested on: Rattus norvegicus; assay: Effect on sleep-awake cycle in EEG/EMG rat model assessed as wake promotion time at 30 mg/kg, ip after 4 hrs relative to control; format: functional; conditions: route intraperitoneal; summary of the method: as §3
[41] = Half life in dog liver microsomes; format: ADME, Canis lupus familiaris, Microsome
[42] = tested on: Rattus norvegicus; assay: Effect on sleep-awake cycle in EEG/EMG rat model assessed as sleep rebound at 0.1 to 30 mg/kg, ip; format: functional, organism-based; summary of the method: as §3

T1 sequence (Q9Y5N1 whole entry): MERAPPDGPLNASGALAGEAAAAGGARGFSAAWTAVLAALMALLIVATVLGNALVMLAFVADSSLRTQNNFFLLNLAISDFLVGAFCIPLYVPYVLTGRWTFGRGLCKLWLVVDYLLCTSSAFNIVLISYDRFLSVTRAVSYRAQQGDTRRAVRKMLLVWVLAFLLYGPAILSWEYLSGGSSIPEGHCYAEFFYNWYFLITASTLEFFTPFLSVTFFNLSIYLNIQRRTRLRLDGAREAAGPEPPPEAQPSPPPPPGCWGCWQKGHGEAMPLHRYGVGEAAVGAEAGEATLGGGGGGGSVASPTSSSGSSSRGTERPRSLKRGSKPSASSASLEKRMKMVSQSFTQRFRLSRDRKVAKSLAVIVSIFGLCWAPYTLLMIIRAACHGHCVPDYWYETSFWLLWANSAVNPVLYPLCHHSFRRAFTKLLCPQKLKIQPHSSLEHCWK

O=c1ccc(-c2ccc(OC3CCN(C4CCC4)CC3)nc2)n[nH]1
Ki [1]: 6.3 nM | Ki [2]: 19 nM | IC50 [3]: 9000 nM | bioavailability [4]: 21%

CC(C)N1CCC(Oc2ccc(-c3ccc(=O)[nH]n3)cn2)CC1
Ki [1]: 15 nM | Ki [2]: 101 nM

CC1(C)CC(c2ccc(OC3CCN(C4CCC4)CC3)cc2)=NNC1=O
Time [5]: 116 min | half-life [6]: 114 min | Activity [7]: 45% | Ki [1]: 2.7 nM | fraction unbound [8]: 0.5 | Selectivity ratio [9]: > 1000 | Vd [10]: 3.1 L/kg | half-life [11]: > 40 min | Activity [12]: 84% | Cmax [13]: 0.27 µg/mL | Kp at 6 h [14]: 4 | fraction unbound [15]: 0.5 | IC50 [16]: > 30000 nM | Papp [17]: 270 nm/s | half-life [18]: > 40 min | fraction unbound [19]: 0.5 | clearance [20]: 1.08 L/h/kg | Time [21]: 196 min | Activity [22]: Active | IC50 [23]: > 30000 nM | Ki [2]: 4.4 nM | IC50 [24]: > 30000 nM | Activity [25]: Dose-dependent effect | concentration at 6 h [26]: 2.1 µM | Time [27]: 115 min | IC50 [28]: > 30000 nM | Activity [29]: 152% | IC50 [3]: 21000 nM | ED50 [30]: 0.14 mg/kg | inhibition [30]: Dose-dependent effect | Selectivity ratio [31]: > 1000 | Activity [32]: 98% | Selectivity ratio [33]: > 1000 | Time [34]: 122 min | inhibition [35]: 8% | IC50 [36]: > 30000 nM | half-life [37]: > 40 min | EC50 [38]: 0.8 nM | Activity [39]: 90% | Activity [40]: 193% | half-life [41]: > 40 min | bioavailability [4]: 33% | Activity [42]: inactive

O=C1CCC(c2ccc(OC3CCN(C4CCC4)CC3)cc2)=NN1
Ki [1]: 3.7 nM | Ki [2]: 6.7 nM

CC1(C)CC(c2ccc(OC3CCN(C4CCC4)CC3)c(F)c2)=NNC1=O
Ki [1]: 7.1 nM | Ki [2]: 7.2 nM

O=c1ccc(-c2ccc(OC3CCN(C4CCCC4)CC3)nc2)n[nH]1
Ki [1]: 26 nM | Ki [2]: 51 nM

Cc1cc(=O)[nH]nc1-c1ccc(OC2CCN(C3CCC3)CC2)cc1
Ki [1]: 4.4 nM | Ki [2]: 6.3 nM

O=c1ccc(-c2ccc(OC3CCN(C4CCC4)CC3)cc2)nn1-c1ccccn1
Ki [1]: 9.8 nM | Ki [2]: 15 nM

Cn1nc(-c2ccc(OC3CCN(C4CCC4)CC3)cc2)ccc1=O
Ki [1]: 2.4 nM | Ki [2]: 3.1 nM

C[C@@H]1CC(=O)NN=C1c1ccc(OC2CCN(C3CCC3)CC2)cc1
Ki [2]: 9.6 nM

Cn1nc(-c2ccc(OC3CCN(C4CCCC4)CC3)cc2)ccc1=O
Ki [1]: 2.7 nM
